Screens: PubChem, Broad Institute
The list is not random: actives were taken first. Their share in the collection is about 3.5%.
Env fusion inh: blocks HIV Env-driven cell-cell fusion. inhibition, % at 12.3 µM. AID 651610. actives 1.1% (n = 360,000). HeLa-JRFL Env/CEM21 cell fusion, luciferase;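 active means mean replicate inhibition score of at least 50 and every replicate individually at or above 50; inconclusive means only one of the two criteria met; inactive means mean below 50 and not all replicates reaching 50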;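 further: 0% = plate neutral controls and 100% = maraviroc near 300 nM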
Wnt bcat act: activators of Wnt/beta-catenin signaling; actives 1.2% (n = 300,000); activation, % at 9.35 µM; AID 743398; Wnt/beta-catenin reporter cell assay, activator, plate reader; in the data active means activation above about 30%, passing the limit was not always enough; inconclusive means no clear call, values can overlap the other calls;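 further: 0% = neutral control wells and 100% = positive control wells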
Cneo AK release: Cryptococcus neoformans lysis via adenylate kinase release. lysis activity, % at 15 µM. AID 651654. C. neoformans lysis, adenylate kinase release luminescence, 4 h; normalised: neutral wells 0, clomiphene wells 100. actives 0.2% (n = 360,000);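 active means mean lysis activity across replicates of at least 80%, whatever share of replicates individually reach that level; inactive means mean lysis activity below 80%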
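Assay system: log-phase C. neoformans yeast / Quantity: yeast cell density of 5 × 10^6 cells/mL / Medium: fresh YPD growth medium / Compound: single dose / Timing: static 4 h at 37 °C with compound, 1 h detection / Measured by: adenylate kinase release luminescence / Read-out: lysis from increased AK signal / Benchmarks: Clomiphene as positive lysis control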
MITF TRPM1 HTS: MITF TRPM1 promoter activation in melanoma cells | SK-MEL-5 TRPM1-promoter luciferase, 24 h; % of positive control, neutral wells = 0 | activation, % at 12.5 µM | actives 0.75% (n = 300,000);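 active means mean activation of at least 80% with every replicate also reaching 80%; inconclusive means mean reaches 80% but some replicate falls short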;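 further: 0% = neutral control wells and 100% = parthenolide positive control wells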
ERAP1 HTS inh: inhibitors of human ERAP1 aminopeptidase; Q9NZ08; recombinant ERAP1, Leu-AMC fluorescence, 60 min; inhibition, % at 10.7 µM; actives 0.15% (n = 340,000); AID 652197;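 active means mean replicate inhibition of at least 30%, or all replicates individually reaching that 30% level; inactive means mean below 30% and not every replicate reaching it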;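 further: 0% = neutral control wells and 100% = L-leucinethiol positive control wells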
Target sequence (Q9NZ08 whole entry, looked up): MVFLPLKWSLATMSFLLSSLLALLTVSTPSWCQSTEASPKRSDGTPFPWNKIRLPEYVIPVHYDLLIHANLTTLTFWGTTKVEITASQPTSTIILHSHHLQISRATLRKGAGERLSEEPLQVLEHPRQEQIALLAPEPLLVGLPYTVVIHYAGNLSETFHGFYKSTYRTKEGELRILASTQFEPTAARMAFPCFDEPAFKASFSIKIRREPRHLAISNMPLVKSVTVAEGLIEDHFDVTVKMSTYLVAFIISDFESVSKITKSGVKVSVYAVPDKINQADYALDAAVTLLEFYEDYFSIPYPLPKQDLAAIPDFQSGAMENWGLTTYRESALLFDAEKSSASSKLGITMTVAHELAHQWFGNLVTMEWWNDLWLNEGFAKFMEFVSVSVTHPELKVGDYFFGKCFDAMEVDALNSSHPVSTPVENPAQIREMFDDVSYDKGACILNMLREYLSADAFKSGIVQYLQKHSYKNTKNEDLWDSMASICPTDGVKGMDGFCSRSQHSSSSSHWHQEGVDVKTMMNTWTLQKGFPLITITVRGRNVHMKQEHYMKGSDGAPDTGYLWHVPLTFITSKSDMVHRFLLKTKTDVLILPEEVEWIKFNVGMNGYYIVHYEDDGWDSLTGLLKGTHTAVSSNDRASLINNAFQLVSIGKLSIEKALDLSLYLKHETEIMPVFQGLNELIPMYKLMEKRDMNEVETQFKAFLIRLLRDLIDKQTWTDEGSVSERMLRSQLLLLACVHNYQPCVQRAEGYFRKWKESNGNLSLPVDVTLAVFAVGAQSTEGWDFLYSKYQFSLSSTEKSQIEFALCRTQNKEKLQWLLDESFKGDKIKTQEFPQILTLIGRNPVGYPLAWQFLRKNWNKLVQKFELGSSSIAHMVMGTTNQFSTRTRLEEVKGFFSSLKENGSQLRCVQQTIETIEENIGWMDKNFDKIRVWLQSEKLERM
esBAF inh: inhibitors of esBAF chromatin remodeling in mouse ES cells. Bmi1-luciferase knock-in reporter, 24 h; 100% = twice the neutral-well signal. reporter increase, % at 12.5 µM. actives 2% (n = 350,000); in the data active means activation above about 40%; inconclusive means no clear call, values can overlap the other calls;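 further: 0% = median of the plate's neutral control wells and 100% = double that signal; a rise in the Bmi1 reporter signal indicates esBAF inhibition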
Starred values were filed as active, the others as inactive; i = inactive; ? = inconclusive; / = not tested or not shown; ! = a repeat was not active; [ ] = another dose, or the depositor's remark.

SMILES	Env fusion inh	Wnt bcat act	Cneo AK release	MITF TRPM1 HTS	ERAP1 HTS inh	esBAF inh
CN(/N=C/c1ccc2c(c1)OCO2)c1ccccc1	-65	/	-5	118*	/	51*
Cc1ccc(S(=O)(=O)N(C)C[C@H]2Oc3ccc(NC(=O)Cc4ccccc4)cc3CC(=O)N([C@H](C)CO)C[C@H]2C)cc1	30[16.7 µM]	/	-10	/	2	-7
O=C(Nc1ccn(Cc2ccccc2F)n1)c1ccc(COc2ccccc2Cl)cc1	60*	/	-2	-13	/	6
COCC(=O)N1[C@H](C#N)[C@H](c2ccc(C#Cc3ccccc3F)cc2)[C@H]1CO	9[16.7 µM]	/	83*	/	0	-58
Cc1ccc(CNc2ccc([N+](=O)[O-])cc2C(N)=O)cc1	-243	20	-5	106*	3	54*
COc1cccc(OC)c1-c1nn2c(-c3ccco3)nnc2s1	-205	/	1	/	/	54*
Nc1ccc(-c2nc3ccc([N+](=O)[O-])cc3[nH]2)cc1	/	59*	/	10	2	/
C[C@@H]1CN([C@H](C)CO)C(=O)c2cc(NC(=O)Nc3cccc4ccccc34)ccc2O[C@@H]1CN(C)C(=O)Nc1ccccc1	/	/	103*	/	-13	-5
Cc1cccc(-c2nc(C#N)c(NC3CCCCC3)o2)c1	/	/	-5	100*	/	62*
C[C@H](CO)N1C[C@H](C)[C@@H](CN(C)C(=O)Nc2cccc3ccccc23)Oc2ccc(NS(C)(=O)=O)cc2CC1=O	/	/	/	/	1	/
O=C(C[C@@H]1C[C@@H]2c3cc(NS(=O)(=O)c4ccc(F)cc4)ccc3O[C@@H]2[C@@H](CO)O1)NCC1CC1	22[16.7 µM]	/	1	/	/	1
Cc1noc(C)c1S(=O)(=O)Nc1cccc2c1O[C@H](CN(C)C(=O)Nc1ccccc1)[C@H](C)CN([C@H](C)CO)C2=O	-1[16.7 µM]	/	-60	/	2	-3
O=C(Nc1ccc2c(c1)[C@@H]1C[C@H](CC(=O)N3CCc4ccccc4C3)O[C@@H](CO)[C@@H]1O2)NC1CCCC1	-6[16.7 µM]	/	5	/	2	6
C[C@H](CO)N1C[C@H](C)[C@H](CN(C)C(=O)Cc2ccccc2)Oc2ncc(-c3ccccc3)cc2C1=O	20[16.7 µM]	/	-5	/	2	-8
O=C(c1ccc(F)cc1)C1CCN(CCn2c(=O)[nH]c3ccccc3c2=O)CC1	61*!	-4	0	2	-5	3
COc1cccc(S(=O)(=O)N[C@H]2CC[C@@H](CCn3cc(-c4ccccn4)nn3)O[C@H]2CO)c1	9[16.7 µM]	/	0	/	1	7
Cn1c(CCNC(=O)c2ccco2)nc2cc(NC(=O)c3ccco3)ccc21	-67	39*	-1	/	/	51*
COc1ccc(S(=O)(=O)Nc2ccc3c(c2)C(=O)N([C@@H](C)CO)C[C@H](C)[C@@H](CN(C)C(=O)NC(C)C)OCCCC[C@@H](C)O3)cc1	-8[16.7 µM]	/	56	/	-3	4
CCN(CC)C(=O)c1cc2c(=O)n3ccccc3nc2s1	/	21	0	21	-5	42*
CCOC(=O)/C(N=Nc1ccc2c(c1)OCO2)=C(\C)O	-97	7	/	115*	6	/
COc1c(C(=O)NNC(=O)c2ccccc2Cl)csc1Br	-48	41*	/	/	-1	/
CC(C)N(Cc1ccc(F)cc1)C(=O)c1cc2ccccc2oc1=O	-13	7	0	/	-3	47*
O=C(C[C@@H]1CC[C@H](NC(=O)CCN2CCCCC2)[C@H](CO)O1)NCc1ccc(Cl)c(Cl)c1	1[16.7 µM]	/	0	/	-5	-6
CCC(=O)Nc1ccc2c(c1)C(=O)N(C)C[C@@H](OC)[C@H](C)CN(Cc1cncnc1)[C@@H](C)CO2	/	/	/	/	/	-7
O=C(C[C@H]1C=C[C@@H](NC(=O)C2CCOCC2)[C@@H](CO)O1)Nc1ccc(-c2ccccc2)cc1	-3[16.7 µM]	/	-10	/	-4	4
SMILES	Env fusion inh	Wnt bcat act	Cneo AK release	MITF TRPM1 HTS	ERAP1 HTS inh	esBAF inh
Cc1cccc(C)c1OCc1cc(C(=O)NCc2ccc(Cl)s2)no1	2	3	-1	-10	-3	7
S=C(c1ccc(-c2cc(Cl)ccc2Cl)o1)N1CCCCC1	/	/	/	24	/	/
Cc1ccc(C(=O)Nc2ccc3c(c2)ncn3C)cc1	-125	38*	-1	63	/	12
Cc1ccc(NC(=O)c2cccc(S(=O)(=O)N3CCN(c4ccccc4)CC3)c2)nc1	57*	-8	-1	-16	4	10
CC(=O)C1=C(c2ccc(Br)cc2)C(=O)c2ccccc2C1=O	141*	-26	-21	-83	/	-75
CCCN(C)C[C@@H]1Oc2cc(-c3cccnc3)ccc2S(=O)(=O)N([C@H](C)CO)C[C@@H]1C	-51[16.7 µM]	/	1	/	0	2
Cc1cccc(S(=O)(=O)N2CC[C@@H]3[C@H](CO)Nc4ccc(C#Cc5ccc(F)cc5)cc4[C@@H]32)c1	/	/	0	/	3	-2
O=c1c2c3c(sc2nc(NCCO)n1CCc1ccccc1)CCCCC3	-155	-6	0	-12	/	1
CCCNC(=O)C[C@H]1CC[C@H]2[C@@H](COC[C@@H](O)CN2C(=O)c2cc(Cl)cc(Cl)c2)O1	/	/	5	/	-2	0
CCOC(=O)c1c(CSc2cccs2)n(C)c2cc(Br)c(O)c(CN(C)C)c12	85*	1	0	13	6	1
Cn1cnc(S(=O)(=O)N[C@H]2CC[C@@H](CC(=O)NCC3CC3)O[C@@H]2CO)c1	/	/	/	/	-2	/
Cc1cccc(NC(=O)/C=C/c2ccc(Cl)cc2)n1	-192	/	/	90*	/	/
COc1ccc(CCNC(=O)c2nonc2N)cc1	-45	9	4	/	/	48*
C[C@@H]1CN([C@@H](C)CO)C(=O)c2cc(NC(=O)Nc3ccc(C(F)(F)F)cc3)ccc2O[C@@H](C)CCCCO[C@H]1CN(C)C(=O)Nc1cccc2ccccc12	31[16.7 µM]	/	0	/	0	0
COc1ccccc1C#Cc1ccc2c(c1)O[C@H](CN(C)Cc1ccncc1)[C@@H](C)CN([C@@H](C)CO)S2(=O)=O	48*[16.7 µM]	/	3	/	-2	-1
N#C/C(=C/c1ccc(OC(=O)c2ccc(Br)s2)cc1)c1nc2ccccc2[nH]1	-32	9	5	68	1	83*
CC=Cc1ccc2n(c1=O)C[C@H]1[C@H](CO)[C@@H](C(=O)N3CCCCC3)N(C(=O)CC)[C@@H]21 (mixture of isomers)	/	/	46	/	1	-4
Cn1c(NCc2ccc(Cl)cc2)nc2ccccc21	-12	8	-3	45	-2	71*
COc1ccc(CN(C)C[C@@H]2Oc3ccc(NS(C)(=O)=O)cc3CC(=O)N([C@H](C)CO)C[C@H]2C)cc1	12[16.7 µM]	/	97*	/	7	0
CCCC#Cc1ccc([C@H]2[C@H](CO)N3C(=O)CN(C(=O)c4ccncc4)C[C@@H]23)cc1	/	/	/	/	0	/
COc1ccc(S(=O)(=O)Nc2ccc3c(c2)C(=O)N([C@@H](C)CO)C[C@@H](C)[C@H](CN(C)S(C)(=O)=O)OCCCC[C@@H](C)O3)cc1	-16[16.7 µM]	/	-3	/	0	1
COc1cccc(NC(=O)c2cccc(Cl)c2)c1	-68	41*	-4	104*	1	71*
COc1ccccc1-c1ccc2n(c1=O)C[C@@H]1[C@@H](CO)[C@H](C(=O)N3CCN(C)CC3)[C@H]2N1CC1CC1	/	/	-1	/	1	0
COc1ccc(NC(=O)c2ccc3c(c2)OCO3)cc1Cl	i	/	-7	88*	/	/
